Sampled rows, rich in hits. Any-hit rate of the full collection: about 3.6%.
ZTA counter: counter-screen for EBNA-1 inhibitors: inhibitors of Epstein-Barr virus ZTA. AID 2234. inhibition, % at 11 µM. P03206. 0.15% of 320,000 active. ZTA-DNA binding, fluorescence polarization; in the data active = inhibition above about 33%
Target sequence (P03206 whole entry, looked up): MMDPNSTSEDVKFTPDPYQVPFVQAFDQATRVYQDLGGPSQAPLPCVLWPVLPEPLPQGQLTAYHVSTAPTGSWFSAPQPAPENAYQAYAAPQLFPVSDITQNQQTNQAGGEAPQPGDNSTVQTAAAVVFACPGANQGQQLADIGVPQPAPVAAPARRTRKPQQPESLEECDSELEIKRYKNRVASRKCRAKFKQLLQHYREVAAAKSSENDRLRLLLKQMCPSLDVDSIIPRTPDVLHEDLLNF
HCV NS3 hel inh: inhibitors of Hepatitis C virus NS3 helicase. NS3 helicase DNA unwinding, Cy5 molecular beacon fluorescence. inhibition, % at 10.9 µM. 0.56% of 290,000 active;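 active = inhibition above the mean of all tested compounds plus 3 SD, set per campaign, cut at about 35% in these data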
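Test system: hepatitis C virus NS3 helicase domain fragment enzyme. Also added: annealed dual-labelled DNA beacon duplex, ATP-started. Timing: 60 min unwinding reaction at 25 °C after ATP addition. Technique: Cy5 fluorescence. Measure: % inhibition of unwinding.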
FID counter: counter-screen for HCV NS3 helicase inhibitors: DNA intercalator displacement | DNA fluorescent intercalator displacement, fluorescence | inhibition, % at 7.9 µM | 0.17% of 290,000 active | AID 1845; in the data active = inhibition above about 37%;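 also: higher means more ethidium bromide displaced from hairpin DNA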
GRIN3A LBD mod: modulates the human NR3A ligand-binding domain. NR3A LBD differential scanning fluorimetry, Tm shift; 0% = protein alone, 100% = glycine-bound protein. Tm shift relative to glycine control, % at 25 µM. 2.5% of 340,000 active;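 active = melting temperature shift of at least 10% of the positive control shift, at one fixed dose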
FGF22 binding: shifts melting point of recombinant human FGF22 | recombinant FGF22 thermal shift, SYPRO orange fluorescence; percent of sucrose octasulfate shift, DMSO zero | activity (Tm shift, normalised), % at 9.99 µM | 1.5% of 340,000 active | AID 651658;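 active = mean Tm shift, scaled 0 neutral to 100 positive control, at about 1.3% or above, every replicate too, limit read from the data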
Target sequence (Q9HCT0 whole entry, looked up): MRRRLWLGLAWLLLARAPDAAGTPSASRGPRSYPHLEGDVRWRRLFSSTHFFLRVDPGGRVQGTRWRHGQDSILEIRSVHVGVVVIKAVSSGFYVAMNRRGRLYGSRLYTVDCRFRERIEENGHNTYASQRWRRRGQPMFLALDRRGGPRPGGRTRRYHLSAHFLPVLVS
EBNA-1 inhibitor: blocks EBNA-1 binding to DNA | AID 1950 | EBNA-1 DNA binding, fluorescence polarization | 0.34% of 300,000 active | inhibition, % at 14.8 µM; in the data active = inhibition above about 28%
Numbers stand for hits; i = inactive; nt = not tested or not shown; ! = not confirmed by another sample.

SMILES	ZTA counter	HCV NS3 hel inh	FID counter	GRIN3A LBD mod	FGF22 binding	EBNA-1 inhibitor
O=S(=O)(NCC(Nc1ccccc1)c1ccccc1)c1ccc(Cl)cc1 (stereo not given)	i	i	i	17	nt	i
CC(=O)Nc1ccc(S(=O)(=O)Nc2nc3ccccc3nc2-n2ccc(=NC(=O)c3ccccc3)cc2)cc1	i	i	i	24.6	i	i
Cc1cccc(-c2cnn(-c3ccccc3)c2N)c1	i	i	i	i	i	i
Cc1ccc(C(=O)Nc2cccc([N+](=O)[O-])c2)cc1S(=O)(=O)Nc1ccc(NC(=O)c2ccccc2)cc1	i	i	i	36	nt	i
CCS(=O)(=O)C(C)(CCl)C(=O)Nc1ccc(C(=O)OC)cc1 (stereo not given)	i	i	i	12	i	i
Cc1ccc2oc3ccccc3c(=O)c2c1	nt	nt	nt	i	i	nt
CC(=O)Nc1c(I)c(NC(C)=O)c(I)c(C(=O)O)c1I	i	i	i	13!	i	i
CCOC(=O)/C=C1\NC(C)(C)Cc2cc(OC)c(OC)cc21	i	i	i	i	nt	i
CC(C)(CO)NS(=O)(=O)c1ccc2c(c1)C(=NO)c1cc(S(=O)(=O)NC(C)(C)CO)ccc1-2	i	i	i	i	43	i
COc1ccccc1CNCC(O)Cn1c2ccccc2c2ccccc21 (stereo not given)	i	i	i	i	nt	i
COc1cc(C(=O)NNC(=O)C2CC2)cc(OC)c1OC	i	i	i	15	i	i
CC(=O)Oc1ccccc1C(=O)O	i	nt	nt	i	i	i
Cc1cc(NC(=O)c2ccc(NC(=O)C3CCCO3)cc2)ccc1Br (stereo not given)	i	i	i	11.1	i	i
N#Cc1ccc(NC(=O)COC(=O)c2cccc(S(=O)(=O)N3CCCC3)c2)cc1	nt	nt	nt	nt	43	nt
C[C@@H]1CN([C@@H](C)CO)C(=O)c2cc(C#CC3CC3)cnc2O[C@H]1CN(C)C(=O)Nc1ccccc1	nt	nt	nt	nt	i	nt
Oc1ccc(C[C@@H](CN2CCC[C@@H]2CN2C(=S)NC[C@@H]2Cc2ccccc2)N2C[C@H](Cc3ccccc3)N(CCc3ccccc3)C2=S)cc1	nt	nt	nt	nt	i	nt
O=C1/C(=C\c2ccco2)SC(=S)N1c1ccc(O)cc1	i	i	i	i	i	i
CC=Cc1ccc2n(c1=O)C[C@@H]1[C@@H](CO)[C@H](C(=O)Nc3ccccc3)N(CC3CC3)[C@H]21 (mixture of isomers)	nt	nt	nt	nt	i	nt
CN(c1ccccc1)S(=O)(=O)c1cccc(C(=O)OCC(=O)NCc2ccc3c(c2)OCO3)c1	i	i	i	13	i	i
Cc1ccccc1OCC(=O)NNC=O	i	i	i	i	43	i
CC(C)(CO)CNC(=O)CCc1nnc(Cc2ccc(-c3ccccc3)cc2)o1	i	i	i	i	i	i
C[C@H](CO)N1C[C@H](C)[C@H](CN(C)C(=O)Nc2ccc(-c3ccccc3)cc2)OCc2ccccc2-c2ccccc2C1=O	nt	nt	nt	nt	i	nt
C=CCCC(=O)Nc1nc(C)c(-c2csc(Nc3cc(Cl)ccc3OC)n2)s1	i	i	i	i	i	i
CCS(=O)(=O)NCC[C@@H]1CC[C@H](NC(=O)Cc2ccccn2)[C@@H](CO)O1	nt	nt	nt	nt	i	nt
Cc1ccc(N2NC(=O)/C(=C/c3ccc(-c4ccc(Cl)c(C(=O)O)c4)o3)C2=O)cc1	i	i	i	i	i	i
SMILES	ZTA counter	HCV NS3 hel inh	FID counter	GRIN3A LBD mod	FGF22 binding	EBNA-1 inhibitor
C=CCC[C@@H](Cc1ccc(F)cc1)C(=O)OC[C@H](Cc1c[nH]c2ccccc12)NC(=O)[C@@H](CC=C)CC(=O)N[C@H](CO)Cc1ccccc1	nt	nt	nt	15	i	nt
CC(=O)c1sc(NC(=O)CCN2C(=O)c3ccccc3C2=O)nc1C	i	i	i	17	i	i
O=C(Nc1cc(Cl)cc(Cl)c1)c1cccc(OC(F)F)c1	i	i	i	25	nt	i
C/C=C/c1cnc2c(c1)C(=O)N([C@@H](C)CO)C[C@@H](C)[C@H](CN(C)S(=O)(=O)c1cccs1)O2	nt	nt	nt	nt	i	nt
C[C@H](CO)N1C[C@H](C)[C@@H](CN(C)C(=O)Nc2ccc3c(c2)OCO3)Oc2ccc(NC(=O)CCCN(C)C)cc2C1=O	nt	nt	nt	nt	i	nt
Cc1ccc(O)c(NC(=S)NC(=O)c2ccc(-c3ccc(Cl)cc3)o2)c1	i	i	i	29.4	nt	i
COc1cccc(C(=O)Nc2ccccc2)c1	i	i	i	26	nt	i
CCNC(=O)C[C@@H]1CC[C@@H]2[C@H](COC[C@@H](O)CN2Cc2ccncc2)O1	nt	nt	nt	nt	i	nt
O=C(c1ccc2c(c1)[nH]c(=S)n1c3ccccc3nc21)N1CCN(c2ncccn2)CC1	i	i	i	11	nt	i
NC(=O)c1ncc(C(F)(F)F)cc1Oc1cccc(F)c1	i	i	i	i	nt	i
CN(C)S(=O)(=O)c1ccc(S(=O)(=O)Nc2ccc3c(c2)oc2ccccc23)cc1	i	i	i	22	nt	i

Screening data from PubChem BioAssay.
